Columns and labels:
[1] = Half life in Sprague-Dawley rat at 4 mg/kg, iv; type: ADME, organism-based; design: dose 4 mg/kg, route intravenous; settings: in vivo
Method in brief: (§1)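 Sprague–Dawley rats dosed iv at 4 mpk as the HCl salt in 60% PEG 200/water, 1 ml/kg.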

[2] = tested on: Rattus norvegicus; experiment: AUC in Sprague-Dawley rat at 30 mg/kg, po; settings: in vivo
[3] = Volume of distribution at steady state in Sprague-Dawley rat at 4 mg/kg, iv; type: ADME, organism-based; design: dose 4 mg/kg, route intravenous; settings: in vivo, read-out: Vdss; method in brief: as §1
[4] = target: T1, Renin (Homo sapiens, UniProt P00797); experiment: Inhibition of human recombinant renin in phosphate buffer
T1 sequence (P00797 whole entry): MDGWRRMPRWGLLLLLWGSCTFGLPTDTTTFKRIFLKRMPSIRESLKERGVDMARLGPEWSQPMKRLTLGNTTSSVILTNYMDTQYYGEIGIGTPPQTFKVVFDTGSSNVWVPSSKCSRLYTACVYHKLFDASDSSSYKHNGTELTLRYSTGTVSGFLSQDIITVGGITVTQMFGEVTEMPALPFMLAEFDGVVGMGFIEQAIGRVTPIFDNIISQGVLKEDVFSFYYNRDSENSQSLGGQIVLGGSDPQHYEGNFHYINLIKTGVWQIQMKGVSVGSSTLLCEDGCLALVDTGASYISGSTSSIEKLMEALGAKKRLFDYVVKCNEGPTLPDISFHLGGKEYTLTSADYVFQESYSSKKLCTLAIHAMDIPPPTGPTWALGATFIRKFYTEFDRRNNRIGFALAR
Method in brief: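 Recombinant human renin in PBS with 1 mM EDTA, 0.1% BSA, pH 7.4, premixed at 4 °C with human tetradecapeptide(1–14) substrate (stock 5 μM in 10 mM HCl) and hydroxyquinoline sulfate (stock 30 mM). Compounds diluted in DMSO were added, then incubated 3 h at 37 °C. Angiotensin I accumulation was measured; IC50 from % inhibition curve fit, mean of at least two experiments.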

[5] = target: T1, Renin; experiment: Inhibition of human recombinant renin in plasma
Method in brief: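 Pooled frozen human citrate plasma supplemented with recombinant human renin (150 pg/ml final). Inhibitor in DMSO at various concentrations added to a 7:1 mix of plasma and trapping anti-angiotensin I antibody (final antiserum 1:50,000) in Tris/EDTA, pH 7.2.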

[6] = Clearance in Sprague-Dawley rat at 4 mg/kg, iv; type: ADME, organism-based; design: dose 4 mg/kg, route intravenous; settings: in vivo; method in brief: as §1
[7] = AUC in Sprague-Dawley rat at 30 mg/kg, po; settings: Sprague-Dawley, plasma
[8] = Oral bioavailability in Sprague-Dawley rat at 30 mg/kg; type: ADME, organism-based; settings: in vivo
Method in brief: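 Sprague–Dawley rats dosed orally at 30 mpk as the HCl salt in 0.5% methocel, 5 ml/kg; iv reference dose 4 mpk in 60% PEG 200/water, 1 ml/kg.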

COCCCc1ccc(Cl)c(CN(C(=O)[C@@H](CN)Cc2ccc(OCCOc3c(Cl)cc(C)cc3Cl)cc2)C2CC2)c1
half-life [1]: 6 h | AUC [2]: 8.3 µM·h | Vd [3]: 12 L/kg

COC(=O)CCc1ccccc1-c1ccc(C(CN)Cc2ccc(OCCOc3c(Cl)cc(C)cc3Cl)cc2)c(C)c1 (stereo not drawn)
IC50 [4]: 0.09 nM | IC50 [5]: 141 nM

Cc1cc(Cl)c(OCCOc2ccc(CC(CN)c3ccc(-c4ccccc4CCC(=O)N(C)C)cc3C)cc2)c(Cl)c1 (stereo not drawn)
IC50 [5]: 1110 nM

Cc1cc(Cl)c(OCCOc2ccc(CC(CN)c3ccc(-c4ccccc4CCOC(N)=O)cc3C)cc2)c(Cl)c1 (stereo not drawn)
IC50 [4]: 1.02 nM | IC50 [5]: 103 nM

CC(=O)NCCc1ccccc1-c1ccc(C(CN)Cc2ccc(OCCOc3c(Cl)cc(C)cc3Cl)cc2)c(C)c1 (stereo not drawn)
clearance [6]: 34 mL/min/kg | half-life [1]: 7 h | AUC [7]: 5.5 µM·h | IC50 [4]: 0.04 nM | bioavailability [8]: 23% | Vd [3]: 9 L/kg

CC(=O)NCCCc1ccccc1-c1ccc(C(CN)Cc2ccc(OCCOc3c(Cl)cc(C)cc3Cl)cc2)c(C)c1 (stereo not drawn)
IC50 [4]: 0.97 nM | IC50 [5]: 131 nM

Cc1cc(Cl)c(OCCOc2ccc(CC(CN)c3ccc(-c4ccccc4Cl)cc3Cl)cc2)c(Cl)c1 (stereo not drawn)
IC50 [4]: 0.52 nM

COCCCc1ccccc1-c1ccc(C(CN)Cc2ccc(OCCOc3c(Cl)cc(C)cc3Cl)cc2)c(C)c1 (stereo not drawn)
IC50 [4]: 0.44 nM

COC(=O)Cc1ccccc1-c1ccc(C(CN)Cc2ccc(OCCOc3c(Cl)cc(C)cc3Cl)cc2)c(C)c1 (stereo not drawn)
IC50 [4]: 12.9 nM | IC50 [5]: 534 nM

CC(=O)NCc1ccccc1-c1ccc(C(CN)Cc2ccc(OCCOc3c(Cl)cc(C)cc3Cl)cc2)c(C)c1 (stereo not drawn)
IC50 [4]: 2.1 nM | IC50 [5]: 138 nM

Cc1cc(Cl)c(OCCOc2ccc(CC(CN)c3ccc(-c4cnc5cnccn45)cc3C)cc2)c(Cl)c1 (stereo not drawn)
IC50 [4]: 3.9 nM | IC50 [5]: 416 nM

Cc1cc(Cl)c(OCCOc2ccc(CC(CN)c3ccc(-c4ccnc(N)c4)cc3C)cc2)c(Cl)c1 (stereo not drawn)
IC50 [4]: 1.7 nM | IC50 [5]: 228 nM

Cc1cc(Cl)c(OCCOc2ccc(CC(CN)c3ccc(-c4cncnc4)cc3C)cc2)c(Cl)c1 (stereo not drawn)
IC50 [4]: 4.9 nM | IC50 [5]: 614 nM
